Test results: ChEMBL document CHEMBL1212932, “Nocapyrones A-D, gamma-pyrones from a Nocardiopsis strain isolated from the marine sponge Halichondria panicea” (2010)
Active and inactive are the calls of the source. The rule behind the calls is not given here.

Tests used:
Bacillus subtilis = experiment: Antimicrobial activity against Bacillus subtilis DSM 347; type: functional, organism-based
Erwinia amylovora = experiment: Antimicrobial activity against Erwinia amylovora DSM 50901; type: functional, organism-based
Escherichia coli = experiment: Antimicrobial activity against Escherichia coli K-12 DSM 498; type: functional, organism-based
Pseudomonas fluorescens = experiment: Antimicrobial activity against Pseudomonas fluorescens NCIMB 10586; type: functional, organism-based
Cutibacterium acnes = experiment: Antimicrobial activity against Propionibacterium acnes DSM 1897; type: functional, organism-based
Pseudomonas aeruginosa = experiment: Antimicrobial activity against Pseudomonas aeruginosa DSM 50071; type: functional, organism-based
Pseudomonas syringae = experiment: Antimicrobial activity against Pseudomonas syringae DSM 50252; type: functional, organism-based
Ralstonia solanacearum = experiment: Antimicrobial activity against Ralstonia solanacearum DSM 9544; type: functional, organism-based
[1] = test system: Staphylococcus epidermidis; experiment: Antimicrobial activity against Staphylococcus epidermidis DSM 20044; type: functional, organism-based
Mammaliicoccus lentus = experiment: Antimicrobial activity against Staphylococcus lentus DSM 6672; type: functional, organism-based
Xanthomonas campestris = experiment: Antimicrobial activity against Xanthomonas campestris DSM 2405; type: functional, organism-based
Candida albicans = experiment: Antimicrobial activity against Candida albicans DSM 6425; type: functional, organism-based
[2] = Inhibition of phosphodiesterase 4 by colorimetric assay
[3] = biological target: T1, Tyrosine-protein phosphatase non-receptor type 1 (Homo sapiens) (UniProt P18031); experiment: Inhibition of protein tyrosine phosphatase 1b by colorimetric assay
T1 sequence (whole entry): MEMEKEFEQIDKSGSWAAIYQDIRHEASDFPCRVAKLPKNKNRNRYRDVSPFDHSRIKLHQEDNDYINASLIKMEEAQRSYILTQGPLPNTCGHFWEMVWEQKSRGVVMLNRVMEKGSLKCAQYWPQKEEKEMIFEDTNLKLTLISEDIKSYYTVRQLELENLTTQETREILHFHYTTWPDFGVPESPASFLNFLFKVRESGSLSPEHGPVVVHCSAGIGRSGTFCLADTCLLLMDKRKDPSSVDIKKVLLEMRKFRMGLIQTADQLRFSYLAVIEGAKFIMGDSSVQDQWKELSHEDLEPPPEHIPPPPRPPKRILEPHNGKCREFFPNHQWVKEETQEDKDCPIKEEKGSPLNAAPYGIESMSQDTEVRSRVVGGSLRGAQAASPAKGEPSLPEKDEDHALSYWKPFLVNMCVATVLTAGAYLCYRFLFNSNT

[4] = biological target: Acetylcholinesterase (Homo sapiens) (UniProt P22303); experiment: Inhibition of acetylcholinesterase by colorimetric assay
Sequence of Acetylcholinesterase (Homo sapiens) (P22303 whole entry): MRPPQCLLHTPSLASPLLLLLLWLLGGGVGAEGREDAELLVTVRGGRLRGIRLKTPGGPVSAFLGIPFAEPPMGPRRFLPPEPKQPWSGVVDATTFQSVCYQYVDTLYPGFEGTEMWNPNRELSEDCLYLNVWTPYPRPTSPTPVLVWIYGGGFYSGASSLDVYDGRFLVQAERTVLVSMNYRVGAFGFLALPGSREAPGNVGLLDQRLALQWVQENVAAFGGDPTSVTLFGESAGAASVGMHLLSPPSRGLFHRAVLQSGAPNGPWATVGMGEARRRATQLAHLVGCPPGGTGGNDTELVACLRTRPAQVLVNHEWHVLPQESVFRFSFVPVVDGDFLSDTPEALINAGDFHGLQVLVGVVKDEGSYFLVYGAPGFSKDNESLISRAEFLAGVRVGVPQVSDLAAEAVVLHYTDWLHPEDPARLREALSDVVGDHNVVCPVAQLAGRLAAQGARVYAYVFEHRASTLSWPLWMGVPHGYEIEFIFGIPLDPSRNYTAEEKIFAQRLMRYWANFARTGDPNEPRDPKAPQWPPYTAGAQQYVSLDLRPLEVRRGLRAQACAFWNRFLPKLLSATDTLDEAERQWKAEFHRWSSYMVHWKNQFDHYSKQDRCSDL

[5] = biological target: Human immunodeficiency virus type 1 reverse transcriptase (Human immunodeficiency virus 1) (UniProt Q72547); experiment: Inhibition of HIV1 reverse transcriptase by ELISA
[6] = biological target: Glycogen synthase kinase-3 beta (Homo sapiens) (UniProt P49841); experiment: Inhibition of GSK3-beta
Sequence of Glycogen synthase kinase-3 beta (Homo sapiens) (P49841 whole entry, looked up): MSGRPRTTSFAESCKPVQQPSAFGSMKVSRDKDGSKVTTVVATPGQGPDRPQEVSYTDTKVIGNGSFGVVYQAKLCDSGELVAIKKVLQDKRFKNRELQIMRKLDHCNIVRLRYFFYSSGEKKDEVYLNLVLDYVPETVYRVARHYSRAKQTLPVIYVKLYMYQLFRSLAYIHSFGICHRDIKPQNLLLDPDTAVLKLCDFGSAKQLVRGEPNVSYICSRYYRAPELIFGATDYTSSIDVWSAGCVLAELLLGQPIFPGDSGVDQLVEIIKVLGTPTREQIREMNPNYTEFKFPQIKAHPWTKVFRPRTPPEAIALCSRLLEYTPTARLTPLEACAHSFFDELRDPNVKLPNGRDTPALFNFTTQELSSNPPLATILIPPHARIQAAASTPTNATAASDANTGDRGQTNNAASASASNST

HepG2 = experiment: Cytotoxicity against human HepG2 cells at 50 uM; type: functional
Outline: (§1)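 Cells were treated with compound at 50 µM. The read-out was metabolic activity, and the value is given as the percent reduction in metabolic activity.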

NIH3T3 = experiment: Cytotoxicity against mouse NIH/3T3 cells at 50 uM; type: functional; outline: as §1

With `COc1oc(CCCCC(C)(C)O)c(C)c(=O)c1C` the Activity (Bacillus subtilis) was “inactive”, the Activity (Erwinia amylovora) was “inactive” and the Activity (Escherichia coli) was “inactive”. The Activity (Pseudomonas fluorescens) was “inactive”, the Activity (Cutibacterium acnes) was “inactive” and the Activity (Pseudomonas aeruginosa) was “inactive”. The Activity (Pseudomonas syringae) was “inactive”, the Activity (Ralstonia solanacearum) was “inactive” and the Activity [1] was “inactive”. For the same molecule, the Activity (Mammaliicoccus lentus) was “inactive”, the Activity (Xanthomonas campestris) was “inactive” and the Activity (Candida albicans) was “inactive”. The Activity [2] was “inactive”, the Activity [3] was “inactive” and the Activity [4] was “inactive”. The Activity [5] was “inactive” and the Activity [6] was “inactive”.

With `COc1oc(CCCCC(C)C)c(C)c(=O)c1C` the Activity (Bacillus subtilis) was “inactive”, the Activity (Erwinia amylovora) was “inactive” and the Activity (Escherichia coli) was “inactive”. For the same molecule, the Activity (Pseudomonas fluorescens) was “inactive”, the Activity (Cutibacterium acnes) was “inactive” and the Activity (Pseudomonas aeruginosa) was “inactive”. For the same molecule, the Activity (Pseudomonas syringae) was “inactive”, the Activity (Ralstonia solanacearum) was “inactive” and the Activity [1] was “inactive”. The Activity (Mammaliicoccus lentus) was “inactive”, the Activity (Xanthomonas campestris) was “inactive” and the Activity (Candida albicans) was “inactive”. For the same molecule, the Activity [2] was “inactive”, the Activity [3] was “inactive” and the Activity [4] was “inactive”. For the same molecule, the Activity [5] was “inactive” and the Activity [6] was “inactive”.

For `COc1ccc(/C=c2/[nH]c(=O)/c(=C/C(C)C)[nH]c2=O)cc1`, the Activity (HepG2) was 44% and the Activity (NIH3T3) was 64%.
